Experiments:
A2780 [1] = assay: Cytotoxicity against human ovarian carcinoma A2780cisR cell line; type: functional, cell-based
Summary of the method: (§1)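 Cells kept in log-phase DMEM with 10% fetal calf serum, penicillin/streptomycin and Glutamax. Seeded at 2000 cells/well and allowed 48 h adhesion at 37 °C, 5% CO2. Exposed 72 h to compound diluted from a DMSO stock into complete medium, final 0.01 to 0.0001 mg/mL, in quadruplicate. Vehicle control contained 1% DMSO. Proliferation read by MTT (1 h, DMSO solubilization, OD 590 nm).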

A2780 [2] = assay: Cytotoxicity against human ovarian carcinoma A2780 cell line; type: functional, cell-based; summary of the method: as §1

Substance | IC50 (A2780 [1]) | IC50 (A2780 [2])
CARBOPLATIN | 41.6 µM | 8.2 µM
CISPLATIN | 7.8 µM | 2.3 µM
alpha-[Ru(azpy)2(NO3)2] | 6.3 µM | 8.5 µM
alpha-[Ru(azpy)2(cbdca-O,O')] | 4.9 µM | 7.2 µM
alpha-[Ru(azpy)2(mal)] | 6.2 µM | 7.9 µM
alpha-[Ru(azpy)2Cl2] | 0.98 µM | 0.85 µM
beta-[Ru(azpy)2(NO3)2] CHCl3 | 12.1 µM | 9.7 µM
beta-[Ru(azpy)2Cl2] CHCl3 | 7.3 µM | 1.6 µM
